Apaf1 activ – activators of human Apaf-1 apoptosome; 0.31% of 330,000 active; activity change, negative = activation, % at 20 µM; Apaf-1 apoptosome caspase-3 activation, DEVD-Rh110 fluorescence; hits give low values;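 active = activity change at or below -40% at 20 µM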
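System: Reconstituted apoptosome of Apaf-1, cytochrome c, caspase-9, procaspase-3 | Reagent: dATP, cytochrome c, and (Z-DEVD)2-Rh110 caspase-3 substrate | Times: 30 min compound preincubation and 50 min reaction, both room temperature | Detection: Caspase-3-released Rh110 fluorescence, 540 nm emission, 480 nm excitation | Measure: Caspase-3 activity via Apaf-1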
Rh110 act interf – interferes with Rh110 fluorescence, flagging false Apaf-1 activators; shares compounds with Apaf1 activ; Rh110 fluorescence interference, quenched caspase reaction, Ex480/Em540; fluorescence interference (activity change), % at 20 µM, hits read low; 980 tested, under 10 active;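 active = mean activity change at or below -40% when tested at 20 µM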
Apaf-1 act conf – Apaf-1 (human) activation, single-dose confirmed | shares compounds with Apaf1 activ | reconstituted apoptosome caspase-3 activity, DEVD-Rh110 fluorescence; hits give low values | activity change, negative = activation, % at 20 µM | 5% of 980 active;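 active = mean activity change at or below -40%, meaning activation of 40% or more, at 20 µM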
Fluor interf act – Apaf-1 activator counter-screen fluorescence artifact. EC50, µM. fluorescence interference counterscreen, Apaf-1 activator assay. 55 tested, under 10 active. AID 588592. shares compounds with Apaf1 activ; call rule not given here
* marks the source's active call; other numbers are inactive results; . = not tested or not shown. Only a sample is shown.

SMILES	Apaf1 activ	Rh110 act interf	Apaf-1 act conf	others
CCSc1nsc(NC(=O)Nc2ccc(F)cc2F)n1	-94.7*	6.4	16.1
CC1=NN(c2ccc(C)cc2C)C(=O)C1C(c1cccc(O)c1)C1C(=O)N(c2ccc(C)cc2C)N=C1C (stereo not given)	85.3	.	.
COc1ccc(-n2c(N)c(C(=O)NCc3ccco3)c3nc4ccccc4nc32)c(OC)c1	64.7	.	.
CCOc1cc(C2C(C(C)=O)=C(O)C(=O)N2CCc2c[nH]c3ccccc23)ccc1O (stereo not given)	49.2	.	.
CN1C[C@H](C(=O)N[C@]2(C)O[C@@]3(O)[C@@H]4CCCN4C(=O)[C@H](Cc4ccccc4)N3C2=O)CC2c3cccc4[nH]cc(c34)C[C@H]21 (stereo not given in full)	9.8	.	.
COc1ccccc1N1CCN(Cc2nc(-c3ccc(F)cc3)oc2C)CC1	-236.2*	4.6	12.7
CCOC(=O)C1CCN(C(=O)c2ccc3c(c2)NC(=O)/C(=C\c2cccc(C)c2)S3)CC1	40.0	.	.
O=C(Nc1ccccc1OC(F)F)c1oc2ccccc2c1COc1ccccc1	-180.4*	4.1	12.0
COC(=O)CCC(=O)OC1(C)C(=O)C=C2C=C(C3CC3)N(CC(C)C)C=C2C1=O (stereo not given)	53.3	.	.
Cc1cc(OC(=O)c2ccccc2)n(CCC#N)n1	43.2	.	.
CCN(CC(=O)Nc1ccc(OC)cc1)C(=O)C1CCN(C(=O)c2ccc(Cl)cc2)CC1	57.5	.	.
CCCCCCSc1ccc(-c2nc3cc(C)ccn3c2NC2CCCCC2)cc1	46.6	.	.
O=C1/C(=N\S(=O)(=O)c2cccs2)C([n+]2ccc(CCCc3ccccc3)cc2)=C([O-])c2ccccc21	45.6	.	.
C/C(=C\C(=O)c1ccc(Br)cc1)NCc1ccccc1	-235.3*	9.4	20.6
CCc1ccc2[nH]c(C(=O)Nc3ccc(Br)c(C)n3)cc2c1	-483.9*	2.8	13.3
O=C(N/N=C/c1c(F)cccc1Cl)C1CC1	-141.5*	-3.9	7.8
C#CCOCCOCCOCCNc1nc(N2CCN(C(=O)CCCCCCCCCCNC(=O)[C@H](CCCCN)n3cc(CCCC(=O)O)nn3)CC2)nc(N2CCN(C(=O)CCCCCCCCCCNC(=O)[C@H](CCCN=C(N)N)n3cc(C[C@@H](C)CC)nn3)CC2)n1	76.2	.	.
O=C1C=C(Nc2ccccc2)c2ccccc2C1=O	91.9	.	.
CC(C)(C)NC(=O)C[C@H]1C[C@H](C(=O)N2CCOCC2)[C@@]2(CCC3CCCC3)c3[nH]c4ccc(Cl)cc4c3CCN2C1=O	44.3	.	.
C=CCn1c(N)c(C(=O)NCC2CCCO2)c2nc3ccccc3nc21 (stereo not given)	77.7	.	.
CSc1ccccc1NC(=O)CN(C)C(=O)c1ccc2c(c1)OCCO2	-74.5*	7.3	5.3
CC(C)Cn1c(N)c(C(=O)NCC2CCCO2)c2nc3ccccc3nc21 (stereo not given)	65.0	.	.
COc1cc(-c2nc(C(=O)NC3CCN(Cc4ccccc4)CC3)cc3c2[nH]c2ccccc23)cc(OC)c1OC	40.9	.	.
CC1CN(CCC(=O)Nc2ccc3c(c2)CCC3)CC(C)O1 (stereo not given)	-85.3*	10.3	15.9
Cc1cccc(C)c1NC(=O)CN(C)C(=O)c1ccccc1SCC(=O)N1CCCC1	42.0	.	.
SMILES	Apaf1 activ	Rh110 act interf	Apaf-1 act conf	others
FC(F)(F)c1cc(CCN2CCNC[C@@H]2CC2CCCCC2)cc(C(F)(F)F)c1	79.4	.	.
N#Cc1sc2nc(-c3ccccc3)cc(-c3ccco3)c2c1N	89.6	.	.
Cc1ccc(NC(=S)Nc2cccc3cnccc23)c(C)c1	96.4	.	.
COc1ccc(-c2cc(-c3ccc(F)cc3)nc(N3CCN(C)CC3)n2)cc1	65.3	.	.
CC(/C=C/c1ccc2c(c1)OCO2)=N/NC(=O)c1ccncc1	-41.6*	-3.9	4.3
CCN(CC)S(=O)(=O)c1cccc(NC(=O)C2SC(=Nc3ccc(C)cc3C)C(C(=O)NCC3CCCO3)=C2N)c1 (stereo not given)	45.2	.	.
O=C(CSc1nc2ccccc2s1)N/N=C/c1ccco1	-62.1*	0.1	7.5
CN(C)c1ccnc2c[cH-]cc12.[Fe].c1ccc(-[c-]2[c-](-c3ccccc3)[c-](-c3ccccc3)[c-](-c3ccccc3)[c-]2-c2ccccc2)cc1 (stereo not given)	47.2	.	.
Cc1ccc(-c2nc3n(n2)Cc2ccccc2-3)cc1	-196.6*	0.1	12.7
Cn1c2ccccc2c(=O)n2c(=O)c3ccccc3cc12	98.3	.	.
Cc1noc(C)c1S(=O)(=O)N1CCCC(C(=O)NCC2CCCO2)C1 (stereo not given)	-89.4*	9.0	12.0
CC(=O)c1cccc(CN2CCN(C3CCCC3)C(CCO)C2)c1 (stereo not given)	-300.2*	-2.1	11.8
Cc1ccc(C(=O)NC2(O)C(=O)c3ccccc3C2=O)cc1C	96.8	.	.
O=[N+]([O-])c1ccc(O)c(C=Nc2cccc3ncccc23)c1	90.5	.	.
COc1ccccc1C(=O)NC(CCSC)C(=O)N1CCC(Cc2ccccc2)CC1 (stereo not given)	44.0	.	.
NC1=C(Br)C(=O)c2ccccc2C1=O	70.9	.	.
CC(C)N=c1cc2n(-c3ccc(Cl)cc3)c3ccccc3nc-2cc1Nc1ccc(Cl)cc1	68.2	.	.
COC1=C(Nc2ccccc2OC)C(=O)c2ccccc2C1=O	54.5	.	.
CCOC(=O)c1c(NC(=O)c2ccco2)n(C2CCCCC2)c2nc3ccccc3nc12	87.5	.	.
O=C(COc1ccc2ccc(=O)oc2c1)Nc1ccc(N2CCCCC2)cc1	46.6	.	.
CCCCCN=C(N)N/N=C/c1c[nH]c2ccc(OC)cc12	78.2	.	.
COc1ccc(OCc2cc(C(=O)NC3CCOC(C)(C)C3)no2)c2ccccc12 (stereo not given)	62.9	.	.
CCCCCC(=O)Nc1ccc(N2CCN(S(C)(=O)=O)CC2)cc1	-522.9*	6.2	12.2
O=C1CCC(C(=O)OCC(=O)N2N=C3/C(=C/c4ccccc4)CCCC3C2c2ccccc2)N1 (stereo not given)	43.5	.	.
COc1ccc(N2CCN(Cc3nc4scc(-c5ccccc5)c4c(=O)[nH]3)CC2)cc1	44.2	.	.
SMILES	Apaf1 activ	Rh110 act interf	Apaf-1 act conf	others
CN(C)CCCNc1cc(O)c2ncccc2c1	77.5	.	.
Cc1nc2sccn2c(=O)c1CCN1CCC(=C(c2ccc(F)cc2)c2ccc(F)cc2)CC1	42.3	.	.
c1ccc2c(c1)CCN(C1=Nc3cccc4cccc1c34)C2	42.9	.	.
C[C@H](NC(=O)N1CCn2c1nc1ccccc12)C(=O)NC1CCCCC1	-168.3*	15.0	16.0
CC(C)(C(=O)O)c1ccc([C@H](O)CCCN2CCC(C(O)(c3ccccc3)c3ccccc3)CC2)cc1	-114.4*	12.7	11.8
CNC(=S)N(Cc1cc2ccc(OC)cc2[nH]c1=O)CC1CCCO1 (stereo not given)	-182.9*	4.9	15.1
S=C(NCCc1ccc(Cl)cc1)NCc1ccco1	-154.0*	2.8	14.7
